GSK3 alpha inh: blockers of GSK3A enzyme activity – biochemical, luminescence, cell-free homogeneous, HTS, primary screen | AID 2650, 2010 | inhibition, % at 10 µM | GSK-3 alpha kinase, ADP-Glo luminescence, 60 min | 320,000 tested, 0.1% active;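 active = more than half of replicates show inhibition above 20%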;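 also: GST-tagged GSK-3 alpha with peptide substrate and 25 µM ATP; 0% = DMSO neutral wells and 100% = GW8510 positive control wells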
Target sequence (P49840 whole entry, looked up): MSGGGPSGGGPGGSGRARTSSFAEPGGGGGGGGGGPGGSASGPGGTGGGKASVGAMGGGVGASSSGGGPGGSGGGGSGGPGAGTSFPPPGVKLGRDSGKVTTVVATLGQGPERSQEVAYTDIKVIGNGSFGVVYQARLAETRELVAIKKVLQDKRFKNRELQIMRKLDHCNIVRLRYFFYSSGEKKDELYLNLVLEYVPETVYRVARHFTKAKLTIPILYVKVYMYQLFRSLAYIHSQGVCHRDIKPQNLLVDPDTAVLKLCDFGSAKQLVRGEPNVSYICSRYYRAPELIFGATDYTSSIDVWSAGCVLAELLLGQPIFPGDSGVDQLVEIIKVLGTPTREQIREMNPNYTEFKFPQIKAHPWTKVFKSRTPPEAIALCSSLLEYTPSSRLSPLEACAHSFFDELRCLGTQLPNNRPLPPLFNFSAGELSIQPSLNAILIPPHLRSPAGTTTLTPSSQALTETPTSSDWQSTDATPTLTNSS
MEKK2 mut-MEK5: MEK5 binding signal on mutant MEKK2 PB1, primary screen, biochemical, multiplex bead flow cytometry, Alexa488-MEK5; Alexa488-MEK5 binding to MEKK2 mutant; percent response, % at 10 µM; 290,000 tested, 0.35% active; in the data active = percent response above about 24%, passing the limit was not always enough
MEKK2wt PB1 HTS: modulators of MEK5 binding to wildtype MEKK2, primary screen, biochemical, multiplex bead flow cytometry, Alexa488-MEK5 | Alexa488-MEK5 binding to MEKK2 WT; actives lie on both sides | binding response (% of control), % at 10 µM | 290,000 tested, 1.1% active | AID 1531, 2009; in the data active = binding response below about 67% or above about 130%
STK33 inh: inhibitors of purified STK33 kinase, primary screen, biochemical, ADP-Glo luminescence, homogeneous, cell-free; Serine/threonine-protein kinase 33 (Homo sapiens), Q9BYT3; MBP phosphorylation; inhibition, % at 10 µM; 320,000 tested, 0.073% active; AID 2661, 2010;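 active = inhibition at or above 25%, using the most active replicate where run in duplicate; inactive = inhibition below 25%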
GSK3beta inhib: human GSK3beta kinase inhibitors, primary screen, biochemical, cell-free homogeneous, HTS | activity score (negative = inhibition), % at 10 µM | GST-GSK3beta kinase, ADP-Glo luminescence, 60 min; active compounds read low | Glycogen synthase kinase-3 beta (Homo sapiens), P49841 | 300,000 tested, 0.038% active;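 active = more than half of replicate wells score below -50%, meaning over 50% inhibition versus plate controls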;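 also: 0% = median DMSO wells and -100% = median GW8510 positive control wells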
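Assay system: GST-fused GSK3beta enzyme, cell-free / Medium: Tris pH 7.5 buffer with MgCl2, DTT, BSA, heparin / Also added: peptide substrate plus 25 µM ATP (final) / Compound: 10 µM single point / Timing: kinase reaction with compound 60 min at room temperature / Detection: ADP-Glo luminescence / Benchmarks: DMSO neutral wells and GW8510 at 20 µM as positive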
MEKK3 PB1 HTS: modulators of MEKK3-MEK5 PB1 binding, primary screen, biochemical, wildtype MEKK3, multiplex bead flow cytometry, Alexa488-MEK5. Mitogen-activated protein kinase kinase kinase 3 (Homo sapiens), Q99759. bead-based flow cytometry, Alexa488-MEK5 binding to MEKK3; actives lie on both sides; 0 = blocked by unlabeled MEK5, 100 = vehicle. binding response (% of control), % at 10 µM. 290,000 tested, 1.4% active. AID 1529, 2009;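 active = binding response more than 3 SD above or below the average of its plate-row segment, actives on both sides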;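 also: Alexa488 bead fluorescence after subtracting the streptavidin-only scavenger bead signal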
MEKK2wt confirm: modulators of MEK5 binding to wildtype MEKK2, confirmation, biochemical, single concentration, multiplex bead flow cytometry | binding response (% of control), % at 10 µM | AID 1892, 2009 | 5,900 tested, 2.4% active | shares compounds with MEKK3 PB1 HTS | Alexa488-MEK5 binding to MEKK2 WT; actives lie on both sides; in the data active = binding response below about 16% or above about 210%; inactive = in between
MEKK2mut confirm: mutant MEKK2 PB1-MEK5 binding signal retest – biochemical, single concentration, multiplex bead flow cytometry, confirmation; shares compounds with MEKK3 PB1 HTS; Alexa488-MEK5 binding to MEKK2 mutant; percent response, % at 10 µM; 5,900 tested, 2% active; AID 1893, 2009; in the data active = percent response mostly above about 71%, no sharp cut-off; inactive = mostly below about 38%;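 also: higher means compound restores mutant binding toward wildtype level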
MEKK3 confirm: MEKK3 wild-type PB1 binding to MEK5, inhibitors, confirmation, biochemical, bead multiplex flow cytometry, single concentration, wildtype | shares compounds with MEKK3 PB1 HTS | Alexa488-MEK5 binding to MEKK3; active compounds read low | binding response (% of control), % at 10 µM | 5,900 tested, 1.8% active | AID 1894, 2009;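 active = binding response below 72% of control, or above a set upper limit, though filed actives all read lower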;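 also: 100% = DMSO only wells and 0% = binding blocked by excess unlabeled MEK5; lower values mean stronger disruption of MEK5 binding to MEKK3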
Active calls of the source: *; [ ] = another dose, or the depositor's remark. In the library only some 2.1% were active in any assay of this set; here they are far more common.

What do the screens show for `N#C/C(=C/c1ccc(N2CCCCC2)o1)C(=O)Nc1ccc2ccccc2c1`?
MEKK2 mut-MEK5: 206.0*; MEKK2wt PB1 HTS: 210.0*; GSK3beta inhib: 1.6; MEKK3 PB1 HTS: 148.0*; MEKK2wt confirm: 89.0; MEKK2mut confirm: -30.0; MEKK3 confirm: 92.0

Results for COc1ccc(-c2cn3ccccc3n2)cc1[N+](=O)[O-] ?
GSK3 alpha inh: 1.6; MEKK2 mut-MEK5: -2.0; MEKK2wt PB1 HTS: 98.0; STK33 inh: 2.0; GSK3beta inhib: -2.5; MEKK3 PB1 HTS: 97.0

What do the screens show for `CCOc1ccccc1N(CC(=O)NC1CCCCC1)S(C)(=O)=O`?
GSK3 alpha inh: -3.0; MEKK2 mut-MEK5: -5.0; MEKK2wt PB1 HTS: 78.0; STK33 inh: -0.4; GSK3beta inhib: 1.1; MEKK3 PB1 HTS: 74.0*[inhibitor]; MEKK2wt confirm: 99.0; MEKK2mut confirm: -2.0; MEKK3 confirm: 95.0

Results for Cc1nn(C)cc1/C=C(/C#N)C(N)=O ?
GSK3 alpha inh: 0.8; MEKK2 mut-MEK5: 1.0; MEKK2wt PB1 HTS: 109.0; STK33 inh: -0.9; GSK3beta inhib: 1.1; MEKK3 PB1 HTS: 149.0*; MEKK2wt confirm: 100.0; MEKK2mut confirm: -6.0; MEKK3 confirm: 99.0

Results for CCCC12CN3CCN(CC(C3)/C1=N\NC(=O)c1ccccc1N)C2 ?
MEKK2 mut-MEK5: 1.0; MEKK2wt PB1 HTS: 114.0; GSK3beta inhib: 0.9; MEKK3 PB1 HTS: 154.0*; MEKK2wt confirm: 99.0; MEKK2mut confirm: -5.0; MEKK3 confirm: 101.0

What do the screens show for `Nc1nnn(CC(=O)N/N=C/c2ccncc2)n1`?
GSK3 alpha inh: -0.7; MEKK2 mut-MEK5: 25.0; MEKK2wt PB1 HTS: 120.0; STK33 inh: -1.9; GSK3beta inhib: 3.8; MEKK3 PB1 HTS: 130.0*; MEKK2wt confirm: 103.0; MEKK2mut confirm: -6.0; MEKK3 confirm: 101.0

What do the screens show for `CCc1c(C)nc2ncnn2c1N1CCCC(C(=O)NCc2cccs2)C1` (stereo not given)?
GSK3 alpha inh: 0.3; MEKK2 mut-MEK5: -7.0; MEKK2wt PB1 HTS: 92.0; STK33 inh: -0.7; GSK3beta inhib: -6.2; MEKK3 PB1 HTS: 93.0

Results for Cc1cccc(NC(=S)N2CCCCC2c2cccnc2)c1C (stereo not given) ?
GSK3 alpha inh: 2.8; MEKK2 mut-MEK5: -5.0; MEKK2wt PB1 HTS: 95.0; STK33 inh: -0.2; GSK3beta inhib: -0.5; MEKK3 PB1 HTS: 96.0

What do the screens show for `COc1ccc(C2c3c(ncn(CCN4CCOCC4)c3=N)Oc3ccc4ccccc4c32)cc1OC` (stereo not given)?
GSK3 alpha inh: -5.5; MEKK2 mut-MEK5: 21.0; MEKK2wt PB1 HTS: 163.0*; STK33 inh: 0.0; GSK3beta inhib: -1.3; MEKK3 PB1 HTS: 109.0; MEKK2wt confirm: 153.0; MEKK2mut confirm: 28.0; MEKK3 confirm: 107.0
